The source of these data is ChEMBL document CHEMBL6092133, “Enhancing the therapeutic window for Spectinamide anti-tuberculosis Agents: Synthesis, Evaluation, and activation of phosphate prodrug 3408” (Bioorg Med Chem Lett, 2024).

The nature of data set [1]: Toxicity in Sprague-Dawley rat assessed as maximum tolerated dose administered as iv bolus injection for 5 sec. It counts as organism-based. To be noted: in vivo. In short, it runs like this: (§1)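 Rats given single intravenous doses either as a bolus over 5 or 30 seconds or as a timed infusion (minutes, per line). The highest dose tolerated without acute toxicity was recorded as MTD in mg/kg.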

Data set [2] can be described thus: Toxicity in Sprague-Dawley rat assessed as maximum tolerated dose administered as iv bolus injection for 30 sec. It counts as organism-based. To be noted: in vivo. In short, it runs like this: as §1
A short description of data set [3]: Toxicity in Sprague-Dawley rat assessed as maximum tolerated dose administered via iv infusion for 5 mins. It counts as organism-based. To be noted: in vivo. Summed up:
as §1

A short description of data set [4]: Toxicity in Sprague-Dawley rat assessed as maximum tolerated dose administered via iv infusion for 15 mins. Type of data set: organism-based. To be noted: in vivo. Summed up: as §1
The nature of data set [5]: Toxicity in Sprague-Dawley rat assessed as maximum tolerated dose administered via iv infusion for 30 mins. Type of data set: organism-based. To be noted: in vivo. Summed up:
as §1

Data set [6] concerns Mycobacterium tuberculosis. Description: Antibacterial activity against Mycobacterium tuberculosis H37Rv by whole cell MIC assay. Type of data set: functional, organism-based.
The target of another data set is Bacterial 70S ribosome. Description: Inhibition of ribosome-mediated protein synthesis in Mycobacterium smegmatis. It counts as subcellular, Mycolicibacterium smegmatis.
The nature of data set [7]: Prodrug conversion in rat plasma assessed as 2-(5-chloropyridin-2-yl)-N-((2R,4R,4aS,5aR,6S,7S,8R,9S,9aR,10aS)-4a,7,9-trihydroxy-2-methyl-6,8-bis(methylamino)decahydro-2H-benzo[b]pyrano[2,3-e][1,4]dioxin-4-yl)acetamide formation by measuring half-life at 0.1 to 1 microg/ml. It counts as ADME, cell-free. To be noted: dose 0.1-1 µg/ml. Summed up: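 Prodrug incubated in vitro in fresh rat plasma. Appearance of the parent drug was followed over time to give a conversion half-life.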

Data set [8] is described as follows: Stability of compound in plasmaLyte A and milli-Q water mixture measured for >=6 hrs at room temperature by LC-MS/MS analysis. The conditions noted are these: buffer. Type of data set: physicochemical. Summed up:
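Prodrug held in dosing vehicle alone at room temperature for at least 6 hours, with compound integrity monitored over time.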

The nature of data set [9]: Prodrug conversion in male Sprague-Dawley rat assessed as AUC of 2-(5-chloropyridin-2-yl)-N-((2R,4R,4aS,5aR,6S,7S,8R,9S,9aR,10aS)-4a,7,9-trihydroxy-2-methyl-6,8-bis(methylamino)decahydro-2H-benzo[b]pyrano[2,3-e][1,4]dioxin-4-yl)acetamide at 10 mg/kg, iv administered as bolus injection and measured after 48 hrs by LC-MS/MS analysis. It counts as ADME, organism-based. The conditions noted are these: in vivo. In short, it runs like this:
(§2)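 Rats dosed once by 10 mg/kg i.v. bolus with either the parent spectinamide or the phosphate prodrug at an equivalent molar amount. Plasma parent-drug concentration-time profiles gave AUC, Cmax, clearance, Vss and terminal half-life, reported as mean ± spread.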

Data set [10] in a line: Prodrug conversion in male Sprague-Dawley rat assessed as Cmax of 2-(5-chloropyridin-2-yl)-N-((2R,4R,4aS,5aR,6S,7S,8R,9S,9aR,10aS)-4a,7,9-trihydroxy-2-methyl-6,8-bis(methylamino)decahydro-2H-benzo[b]pyrano[2,3-e][1,4]dioxin-4-yl)acetamide at 10 mg/kg, iv administered as bolus injection and measured after 48 hrs by LC-MS/MS analysis. To be noted: in vivo. Type of data set: ADME, organism-based. In short, it runs like this: as §2

The nature of data set [11]: Prodrug conversion in male Sprague-Dawley rat assessed as clearance of 2-(5-chloropyridin-2-yl)-N-((2R,4R,4aS,5aR,6S,7S,8R,9S,9aR,10aS)-4a,7,9-trihydroxy-2-methyl-6,8-bis(methylamino)decahydro-2H-benzo[b]pyrano[2,3-e][1,4]dioxin-4-yl)acetamide at 10 mg/kg, iv administered as bolus injection and measured after 48 hrs by LC-MS/MS analysis. It counts as ADME, organism-based. To be noted: in vivo. In short, it runs like this: as §2

A short description of data set [12]: Prodrug conversion in male Sprague-Dawley rat assessed as volume of distribution at steady state of 2-(5-chloropyridin-2-yl)-N-((2R,4R,4aS,5aR,6S,7S,8R,9S,9aR,10aS)-4a,7,9-trihydroxy-2-methyl-6,8-bis(methylamino)decahydro-2H-benzo[b]pyrano[2,3-e][1,4]dioxin-4-yl)acetamide at 10 mg/kg, iv administered as bolus injection and measured after 48 hrs by LC-MS/MS analysis. Type of data set: ADME, organism-based. To be noted: in vivo. In short, it runs like this: as §2

The nature of data set [13]: Prodrug conversion in male Sprague-Dawley rat assessed as half-life of 2-(5-chloropyridin-2-yl)-N-((2R,4R,4aS,5aR,6S,7S,8R,9S,9aR,10aS)-4a,7,9-trihydroxy-2-methyl-6,8-bis(methylamino)decahydro-2H-benzo[b]pyrano[2,3-e][1,4]dioxin-4-yl)acetamide at 10 mg/kg, iv administered as bolus injection and measured after 48 hrs by LC-MS/MS analysis. To be noted: in vivo. Type of data set: ADME, organism-based. In short, it runs like this: as §2

Data set [14] is described as follows: AUC in male Sprague-Dawley rat at 10 mg/kg, iv administered as bolus injection and measured after 48 hrs by LC-MS/MS analysis. The conditions noted are these: in vivo. Type of data set: ADME, organism-based. In short, it runs like this: as §2
A short description of data set [15]: Cmax in male Sprague-Dawley rat at 10 mg/kg, iv administered as bolus injection and measured after 48 hrs by LC-MS/MS analysis. Type of data set: ADME, organism-based. The conditions noted are these: in vivo. In short, it runs like this: as §2
Data set [16] in a line: Clearance in male Sprague-Dawley rat at 10 mg/kg, iv administered as bolus injection and measured after 48 hrs by LC-MS/MS analysis. Type of data set: ADME, organism-based. The conditions noted are these: in vivo. Summed up:
as §2

A short description of data set [17]: Volume of distribution at steady state in male Sprague-Dawley rat at 10 mg/kg, iv administered as bolus injection and measured after 48 hrs by LC-MS/MS analysis. Type of data set: ADME, organism-based. The conditions noted are these: in vivo, read-out: Vdss. In short, it runs like this:
as §2

The nature of data set [18]: Half life in male Sprague-Dawley rat at 10 mg/kg, iv administered as bolus injection and measured after 48 hrs by LC-MS/MS analysis. It counts as ADME, organism-based. To be noted: in vivo. In short, it runs like this: as §2

Active and inactive are the calls of the source. No cut-off for these calls is given here.

By MTD is commonly meant the highest dose tested that stayed within the study's limit of toxicity. For `CN[C@@H]1[C@H](O)[C@H](NC)[C@H]2O[C@]3(O)[C@H](O[C@@H]2[C@H]1O)O[C@H](C)C[C@H]3NC(=O)Cc1ccc(Cl)cn1`, the MTD at 5 s in [1] came out at 75 mg/kg. Further, the MTD at 0.5 min in data set [2] was 100 mg/kg. The MTD at 5 min in [3] was determined as 100 mg/kg. Also, the MTD at 0.25 h in data set [4] turned out to be 150 mg/kg. Also, in [5], the MTD at 0.5 h amounted to 300 mg/kg.

For orientation: IC50 means the concentration that gives 50% inhibition. Read a low IC50 as greater potency. A word on the AUC: it is the area under the concentration-time curve, a measure of exposure. As usually defined, the Cmax is the highest concentration seen after dosing. One may read the Vdss as a proportionality between amount in the body and measured concentration, not a real space. Turning to `CN[C@@H]1[C@H](O)[C@H](NC)[C@H]2O[C@]3(O)[C@H](O[C@@H]2[C@H]1O)O[C@H](C)C[C@H]3NC(=O)Cc1ccc(OP(=O)(O)O)cn1`, in data set [1], the MTD at 5 s is greater than 500 mg/kg. Also, the outcome in data set [6] was inactive. On Bacterial 70S ribosome, this compound had an IC50 of 12200 nM. The t1/2 in data set [7] came to 19 min; in [13], 23.4 min. Moreover, the Stability entry in [8] is on record as “Stable”. For the same compound, in [9], the AUC worked out at 18.5 mg·h/L. Moreover, in data set [10], the Cmax was found to be 38.9 mg/L. Further, the CL in [11] was 0.546 L/h/kg. In data set [12], the Vdss stood at 0.322 L/kg.

`CN[C@@H]1[C@H](O)[C@H](NC)[C@H]2O[C@@]3(O)C(=O)C[C@@H](C)O[C@H]3O[C@@H]2[C@H]1O` [SPECTINOMYCIN] gave an IC50 against Bacterial 70S ribosome of 1080 nM.

What is called clearance is a measure of how efficiently the substance is removed, as volume per time. A low value points to a low capacity for elimination. The half-life is how long it takes for the measured level to halve. High values mean slow loss, low ones fast loss. In the case of `CN[C@@H]1[C@H](O)[C@H](NC)[C@H]2O[C@]3(O)[C@H](O[C@@H]2[C@H]1O)O[C@H](C)C[C@H]3NC(=O)Cc1ccc(O)cn1`, in data set [1], the MTD at 5 s was determined as 200 mg/kg. For the same compound, the MTD at 0.5 min in data set [2] was 200 mg/kg. Moreover, the MTD at 5 min in [3] came out at 350 mg/kg. The MTD at 0.25 h in data set [4] is greater than 500 mg/kg. Also, the IC50 against Bacterial 70S ribosome was 1790 nM. In data set [14], this compound gave an AUC at 48 h of 22000 ng·h/mL. The same compound gave a peak concentration (Cmax) in data set [15] of 47000 ng/mL. The compound also showed a clearance in data set [16] of 7.72 mL/min/kg. For the same compound, in data set [17], the Vd turned out to be 0.494 L/kg. For the same compound, the half-life in data set [18] is 23.5 min.
